# Assay results: ChEMBL document CHEMBL1221342, “Synthesis and in vitro antitumor activity of new 4,5-dihydropyrazole derivatives” (Bioorg Med Chem, 2010)
# Columns and labels:
# [1] = test system: NCI-H460; test: Growth inhibition of human NCI-H460 cells after 48 hrs by SRB assay; type: functional; details: NCI-H460, 48 h
# Outline: (§1)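 NCI 60-cell-line screen. Cells grown in RPMI1640 with 5% fetal calf serum and 2 mM L-glutamine, with inoculum density set by cell line. Preincubated 24 h, then given compound in DMSO at 10^-4 to 10^-8 M (five 10-fold steps) for 48 h continuous exposure. Growth measured by SRB protein assay. GI50, TGI and LC50 reported as –log molar.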
# [2] = test system: U-251; test: Growth inhibition of human U251 cells after 48 hrs by SRB assay; type: functional; details: U-251, 48 h; outline: as §1
# [3] = test system: UO-31; test: Growth inhibition of human UO31 cells after 48 hrs by SRB assay; type: functional; details: UO-31, 48 h; outline: as §1
# [4] = test system: SR; test: Growth inhibition of human SR cells after 48 hrs by SRB assay; type: functional; outline: as §1
# [5] = test system: NCI-H322M; test: Growth inhibition of human NCI-H322M cells after 48 hrs by SRB assay; type: functional; outline: as §1
# [6] = test system: SNB-75; test: Growth inhibition of human SNB75 cells after 48 hrs by SRB assay; type: functional; details: SNB-75, 48 h; outline: as §1
# [7] = test system: NCI-H460; test: Cytotoxicity against human NCI-H460 cells after 72 hrs by SRB assay; type: functional, cell-based; details: NCI-H460, 72 h
# Outline: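 NCI-H460 (ATCC) cells seeded in 96-well plates in growth medium. Scalar drug concentrations added 24 h after plating, then 72 h exposure. Surviving cells stained with sulforhodamine B, OD read at 570 nm. IC50 (50% growth inhibition) fitted from dose–response curves. Mean ± SE of at least three independent experiments.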
# [8] = test system: RXF 393; test: Growth inhibition of human RXF393 cells after 48 hrs by SRB assay; type: functional; details: RXF 393, 48 h; outline: as §1
# [9] = test system: OVCAR-4; test: Growth inhibition of human OVCAR4 cells after 48 hrs by SRB assay; type: functional; details: OVCAR-4, 48 h; outline: as §1
# [10] = test system: CCRF-CEM; test: Growth inhibition of human CCRF-CEM cells after 48 hrs by SRB assay; type: functional; outline: as §1
# [11] = test system: SF-268; test: Growth inhibition of human SF268 cells after 48 hrs by SRB assay; type: functional; details: SF-268, 48 h; outline: as §1
# [12] = test system: T47D; test: Growth inhibition of human T47D cells after 48 hrs by SRB assay; type: functional; outline: as §1
# [13] = test system: HCC 2998; test: Growth inhibition of human HCC2998 cells after 48 hrs by SRB assay; type: functional; details: HCC 2998, 48 h; outline: as §1
# [14] = test system: SK-MEL-5; test: Growth inhibition of human SK-MEL-5 cells after 48 hrs by SRB assay; type: functional; details: SK-MEL-5, 48 h; outline: as §1
# [15] = test system: SW-620; test: Growth inhibition of human SW620 cells after 48 hrs by SRB assay; type: functional; details: SW-620, 48 h; outline: as §1
# [16] = test system: PC-3; test: Growth inhibition of human PC3 cells after 48 hrs by SRB assay; type: functional; details: PC-3, 48 h; outline: as §1
# [17] = test system: MDA-MB-468; test: Growth inhibition of human MDA-MB-468 cells after 48 hrs by SRB assay; type: functional; details: MDA-MB-468, 48 h; outline: as §1
# [18] = test system: Malme-3M; test: Growth inhibition of human MALME-3M cells after 48 hrs by SRB assay; type: functional; outline: as §1
# [19] = test system: SF-295; test: Growth inhibition of human SF295 cells after 48 hrs by SRB assay; type: functional; details: SF-295, 48 h; outline: as §1
# [20] = test system: HCT-15; test: Growth inhibition of human HCT15 cells after 48 hrs by SRB assay; type: functional; details: HCT-15, 48 h; outline: as §1
# [21] = test system: HL-60(TB); test: Growth inhibition of human HL-60(TB) cells after 48 hrs by SRB assay; type: functional; details: HL-60, 48 h
# Outline: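 NCI 60-cell-line screen: cells grown in RPMI1640 with 5% fetal calf serum and 2 mM L-glutamine, preincubated 24 h, then exposed to compound in DMSO at five concentrations (10^-4 to 10^-8 M) for 48 h continuous exposure. Growth estimated by sulforhodamine B protein assay; reported as pGI50 (-log molar concentration inhibiting net cell growth by 50%).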
# [22] = test system: OVCAR-3; test: Growth inhibition of human OVCAR-3 cells after 48 hrs by SRB assay; type: functional; details: OVCAR-3, 48 h; outline: as §1
# [23] = test system: NCI-H522; test: Growth inhibition of human NCI-H522 cells after 48 hrs by SRB assay; type: functional; details: NCI-H522, 48 h; outline: as §1
# [24] = test system: BT-549; test: Growth inhibition of human BT549 cells after 48 hrs by SRB assay; type: functional; details: BT-549, 48 h; outline: as §1
# [25] = test system: DU-145; test: Growth inhibition of human DU145 cells after 48 hrs by SRB assay; type: functional; details: DU-145, 48 h; outline: as §1
# [26] = test system: HOP-62; test: Growth inhibition of human HOP62 cells after 48 hrs by SRB assay; type: functional; details: HOP-62, 48 h; outline: as §1
# [27] = test system: KM12; test: Growth inhibition of human KM12 cells after 48 hrs by SRB assay; type: functional; details: KM12, 48 h; outline: as §1
# [28] = Growth inhibition of human […] cells after 48 hrs by SRB assay; type: functional; outline: as §1
# [29] = test system: M14; test: Growth inhibition of human M14 cells after 48 hrs by SRB assay; type: functional; details: M14, 48 h; outline: as §1
# [30] = test system: MCF7; test: Growth inhibition of human MCF7 cells after 48 hrs by SRB assay; type: functional; details: MCF7, 48 h; outline: as §1
# [31] = test system: TK-10; test: Growth inhibition of human TK10 cells after 48 hrs by SRB assay; type: functional; details: TK-10, 48 h; outline: as §1
# [32] = test system: IGROV-1; test: Growth inhibition of human IGROV1 cells after 48 hrs by SRB assay; type: functional; details: IGROV-1, 48 h; outline: as §1
# [33] = test system: K562; test: Growth inhibition of human K562 cells after 48 hrs by SRB assay; type: functional; details: K562, 48 h; outline: as §1
# [34] = test system: HT-29; test: Growth inhibition of human HT-29 cells after 48 hrs by SRB assay; type: functional; details: HT-29, 48 h; outline: as §1
# [35] = test system: HCT-116; test: Growth inhibition of human HCT116 cells after 48 hrs by SRB assay; type: functional; details: HCT-116, 48 h; outline: as §1
# [36] = test system: A498; test: Growth inhibition of human A498 cells after 48 hrs by SRB assay; type: functional; details: A498, 48 h; outline: as §1
smiles,measurement,setting,value
COc1cc(C2CC(c3ccc(N(C)C)cc3)=NN2C(C)=O)cc(OC)c1OC (centres undefined),GI50,[1],631 nM
same,TGI,[1]; read-out: pTGI (converted),> 100000 nM
same,GI50,[2],631 nM
same,TGI,[2]; read-out: pTGI (converted),> 100000 nM
same,GI50,[3],2510 nM
same,TGI,[3]; read-out: pTGI (converted),> 100000 nM
same,GI50,[4],631 nM
same,TGI,[4]; read-out: pTGI (converted),> 100000 nM
same,GI50,[5],3980 nM
same,TGI,[5]; read-out: pTGI (converted),63100 nM
same,GI50,[6],794 nM
same,TGI,[6]; read-out: pTGI (converted),> 100000 nM
same,IC50,[7],1800 nM
same,GI50,[8],1580 nM
same,TGI,[8]; read-out: pTGI (converted),5010 nM
same,GI50,[9],3980 nM
same,TGI,[9]; read-out: pTGI (converted),> 100000 nM
same,GI50,[10],2510 nM
same,TGI,[10]; read-out: pTGI (converted),> 100000 nM
same,GI50,[11],2510 nM
same,TGI,[11]; read-out: pTGI (converted),> 100000 nM
same,GI50,[12],6310 nM
same,TGI,[12]; read-out: pTGI (converted),> 100000 nM
same,GI50,[13],1260 nM
same,TGI,[13]; read-out: pTGI (converted),20000 nM
same,GI50,[14],631 nM
same,TGI,[14]; read-out: pTGI (converted),12600 nM
same,GI50,[15],501 nM
same,TGI,[15]; read-out: pTGI (converted),> 100000 nM
same,GI50,[16],501 nM
same,TGI,[16]; read-out: pTGI (converted),> 100000 nM
same,GI50,[17],1580 nM
same,TGI,[17]; read-out: pTGI (converted),> 100000 nM
same,GI50,[18],> 100000 nM
same,TGI,[18]; read-out: pTGI (converted),> 100000 nM
same,GI50,[19],158 nM
same,TGI,[19]; read-out: pTGI (converted),631 nM
same,GI50,[20],631 nM
same,GI50,[21],1000 nM
same,TGI,[21]; read-out: pTGI (converted),6310 nM
same,GI50,[22],251 nM
same,TGI,[22]; read-out: pTGI (converted),1000 nM
same,GI50,[23],631 nM
same,TGI,[23]; read-out: pTGI (converted),7940 nM
same,GI50,[24],2510 nM
same,TGI,[24]; read-out: pTGI (converted),> 100000 nM
same,GI50,[25],2000 nM
same,TGI,[25]; read-out: pTGI (converted),12600 nM
same,GI50,[26],794 nM
same,TGI,[26]; read-out: pTGI (converted),> 100000 nM
same,GI50,[27],794 nM
same,TGI,[27]; read-out: pTGI (converted),31600 nM
same,GI50,[28],3160 nM
same,TGI,[28]; read-out: pTGI (converted),15800 nM
same,GI50,[29],501 nM
same,TGI,[29]; read-out: pTGI (converted),2510 nM
same,GI50,[30],398 nM
same,TGI,[30]; read-out: pTGI (converted),> 100000 nM
same,GI50,[31],12600 nM
same,TGI,[31]; read-out: pTGI (converted),> 100000 nM
same,GI50,[32],2510 nM
same,GI50,[33],1580 nM
same,TGI,[33]; read-out: pTGI (converted),> 100000 nM
same,GI50,[34],398 nM
same,TGI,[34]; read-out: pTGI (converted),15800 nM
same,GI50,[35],501 nM
same,TGI,[35]; read-out: pTGI (converted),20000 nM
same,GI50,[36],2510 nM
same,TGI,[36]; read-out: pTGI (converted),20000 nM
